Results collected from several papers.
Target: Dual specificity protein kinase CLK3 (CLK3, Homo sapiens, UniProt P49761)

Compound	effect on	mode	method	concentration	endpoint	value
COc1cc(Nc2ncc(F)c(Nc3ccc4c(n3)NC(=O)C(C)(C)O4)n2)cc(OC)c1OC	binding	–	competition with immobilised ligand	10 µM	inhibition	78%
COc1ncccc1-c1cnn2ccc(N3CCN(C(=O)OC(C)C)CC3)nc12	binding	–	competition with immobilised ligand	1 µM	remaining binding	78%
Cn1cc(-c2cc(F)cc(N3CCn4c(cc5c4CCCC5)C3=O)c2CO)cc(Nc2ccc(N3CCN(C4COC4)CC3)cn2)c1=O	enzyme activity	inhibitor	–	0.1 µM	inhibition	11%
CC(C)(C)c1cc(C=C(C#N)C#N)cc(Br)c1O	enzyme activity	inhibitor	–	0.5 µM	remaining activity	122%
Cn1cncc1[C@@](O)(COc1ccc(C#N)cc1-c1ccc(OC(F)(F)F)cc1)c1ccc(C#N)cc1	cell-free assay	–	competition with immobilised ligand	1 µM	remaining binding	100%
Cc1nn(C)cc1-c1nc2c(N3CCN(Cc4ccc(Cl)cc4)CC3)c(Cl)cnc2[nH]1	binding	–	competition with immobilised ligand	1 µM	remaining binding	88%
Cn1cc(-c2cccc(N3CCc4c(sc5c4CC(C)(C)C5)C3=O)c2CO)cc(Nc2ccncn2)c1=O	enzyme activity	inhibitor	–	1 µM	inhibition	4%
Nc1ncc(-c2nc(N3CCOCC3)nc(N3CCOCC3)n2)c(C(F)F)n1	binding	–	competition with immobilised ligand	10 µM	remaining binding	90%
N#CC1(c2ccccn2)CCN(Cc2cc(C(=O)O)c(=O)n3ccccc23)CC1	cell-free assay	–	competition with immobilised ligand	1 µM	remaining binding	100%
C#Cc1n[nH]c2c(-c3cn([C@@H](C)c4ccccn4)c(=O)[nH]c3=O)cc(F)cc12	enzyme activity	inhibitor	–	0.1 µM	inhibition	0.7%
CCn1cnc2c(Nc3cccc(Cl)c3)nc(N[C@H]3CCCC[C@H]3N)nc21	enzyme activity	inhibitor	–	0.5 µM	remaining activity	99.8%
